Laboratory results as given in ChEMBL document CHEMBL1131436, “Repaglinide and related hypoglycemic benzoic acid derivatives” (1998).

Experiments:
[1] = system: Rattus norvegicus; experiment: Maximum % decrease of blood glucose (deltaBG) was observed within 4 hour after administration orally at 1 mg/kg dose to fasted adult female rats versus a control group; NS =' not significant'; type: functional, organism-based; set-up: dose 1 mg/kg
In short: (§1)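 Female Wistar rats (Chbb THOM, SPF, 200-220 g), fasted 24 h, dosed orally by gavage as suspension in 1.5% Tylose methylcellulose (10 mL/kg). Whole blood from retrobulbar plexus under light halothane, deproteinized with 0.33 M HClO4; glucose by hexokinase/G6PDH, hourly up to 4 h. % decrease vs control group (N = 7), Student's t-test, P ≤ 0.05.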

[2] = system: Rattus norvegicus; experiment: Maximum % decrease of blood glucose (deltaBG) was observed within 4 hour after administration orally at 10 mg/kg dose to fasted adult female rats versus a control group; type: functional; conditions: route oral; in short: as §1
[3] = system: Rattus norvegicus; experiment: Maximum % decrease of blood glucose (deltaBG) was observed within 4 hour after administration orally at 0.6 mg/kg dose to fasted adult female rats versus a control group; type: functional; conditions: route oral; in short: as §1
[4] = system: Rattus norvegicus; experiment: Half-maximal effective dose was measured on rat blood glucose after administrating at 4 hr; type: functional
In short: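 Adult fasted female Wistar rats (Chbb THOM, SPF, 200-220 g), food withdrawn 24 h; oral gavage of suspension in 1.5% Tylose (methylcellulose), 10 mL/kg. Retrobulbar blood under light halothane; glucose by hexokinase/G6PDH after HClO4 deproteinization, hourly to 4 h. ED50 from fit of glucose vs dose, y = b + [a × k/(k + x^nH)], Hill coefficient nH.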

[5] = system: Rattus norvegicus; experiment: Maximum % decrease of blood glucose (deltaBG) was observed within 4 hour after administration orally at 0.4 mg/kg dose to fasted adult female rats versus a control group; type: functional; conditions: route oral; in short: as §1
[6] = system: Rattus norvegicus; experiment: Maximum % decrease of blood glucose (deltaBG) was observed within 4 hour after administration orally at 25 mg/kg dose to fasted adult female rats versus a control group; NS =' not significant'; type: functional, organism-based; set-up: dose 25 mg/kg; in short: as §1
[7] = system: Rattus norvegicus; experiment: Maximum % decrease of blood glucose (deltaBG) was observed within 4 hour after administration orally at 25 mg/kg dose to fasted adult female rats versus a control group; type: functional; conditions: route oral; in short: as §1
[8] = system: Rattus norvegicus; experiment: Maximum % decrease of blood glucose (deltaBG) was observed within 1 hour after administration orally at 0.1 mg/kg dose to fasted adult female rats versus a control group; type: functional; conditions: route oral; in short: as §1
[9] = system: Rattus norvegicus; experiment: Maximum % decrease of blood glucose (deltaBG) was observed within 4 hour after administration orally at 0.01 mg/kg dose to fasted adult female rats versus a control group; type: functional; conditions: route oral; in short: as §1
[10] = system: Rattus norvegicus; experiment: Maximum % decrease of blood glucose (deltaBG) was observed within 0.5 hour after administration orally at 0.1 mg/kg dose to fasted adult female rats versus a control group; type: functional; conditions: route oral
[11] = system: Rattus norvegicus; experiment: Maximum % decrease of blood glucose (deltaBG) was observed within 2 hour after administration orally at 0.1 mg/kg dose to fasted adult female rats versus a control group; type: functional; conditions: route oral; in short: as §1
[12] = system: Rattus norvegicus; experiment: Maximum % decrease of blood glucose (deltaBG) was observed within 3 hour after administration orally at 0.1 mg/kg dose to fasted adult female rats versus a control group; type: functional; conditions: route oral; in short: as §1
[13] = system: Rattus norvegicus; experiment: Maximum % decrease of blood glucose (deltaBG) was observed within 4 hour after administration orally at 0.1 mg/kg dose to fasted adult female rats versus a control group; type: functional; conditions: route oral, 0.1 mg/kg; in short: as §1
[14] = system: Rattus norvegicus; experiment: Maximum % decrease of blood glucose (deltaBG) was observed within 4 hour after administration orally at 5 mg/kg dose to fasted adult female rats versus a control group; type: functional; conditions: route oral; in short: as §1
[15] = system: Rattus norvegicus; experiment: Maximum % decrease of blood glucose (deltaBG) was observed within 4 hour after administration orally at 100 mg/kg dose to fasted adult female rats versus a control group; NS =' not significant'; type: functional, organism-based; set-up: dose 100 mg/kg; in short: as §1
[16] = system: Rattus norvegicus; experiment: Maximum % decrease of blood glucose (deltaBG) was observed within 4 hour after administration orally at 5 mg/kg dose to fasted adult female rats versus a control group; NS =' not significant'; type: functional, organism-based; set-up: dose 5 mg/kg; in short: as §1
[17] = system: Rattus norvegicus; experiment: Maximum % decrease of blood glucose (deltaBG) was observed within 4 hour after administration orally at 10 mg/kg dose to fasted adult female rats versus a control group; NS =' not significant'; type: functional, organism-based; set-up: dose 10 mg/kg; in short: as §1
[18] = system: Rattus norvegicus; experiment: Maximum % decrease of blood glucose (deltaBG) was observed within 4 hour after administration orally at 100 mg/kg dose to fasted adult female rats versus a control group; type: functional; conditions: route oral; in short: as §1

CCCC(NC(=O)Cc1ccc(C(=O)O)c(O)c1)c1ccccc1N1CCCCC1 (stereo unspecified)
Delta BG [1]: Not significant
Delta BG [2]: -47%

O=C(Cc1ccc(C(=O)O)cc1)NC(c1ccccc1)c1ccccc1N1CCCCC1 (stereo unspecified)
Delta BG [3]: -36%
ED50 ([4]; Rattus norvegicus, Blood, 4 h, read-out: ED50): 0.38 mg/kg
Delta BG [5]: -23%

CC(NC(=O)Cc1ccc(C(=O)O)cc1)c1cc(Cl)ccc1N1CCCCCCCC1 (stereo unspecified)
Delta BG [6]: Not significant

CC(NC(=O)Cc1ccc(C(=O)O)cc1)c1ccc(N2CCCCC2)cc1 (stereo unspecified)
Delta BG [6]: Not significant

O=C(O)c1ccc(CCNC(=O)c2cc(Cl)ccc2N2CCCC2)cc1
Delta BG [7]: -18%

CCOc1cc(CC(=O)N[C@@H](CC(C)C)c2ccccc2N2CCCCC2)ccc1C(=O)O (stereo in doubt; (S)-6al) [REPAGLINIDE]
Delta BG [8]: -47%
Delta BG [9]: -21%
Delta BG [10]: -42%
Delta BG [11]: -40%
ED50 [4]: 0.01 mg/kg
Delta BG [12]: -34%
Delta BG [13]: -47%

CC(NC(=O)Cc1ccc(C(=O)O)cc1)c1cc(Cl)ccc1N1CCCCC1 (stereo unspecified)
Delta BG [2]: -36%
Delta BG [14]: -18%

CCN(CC)c1ccc(Cl)cc1C(=O)NCCc1ccc(C(=O)O)cc1
Delta BG [7]: -35%

O=C(NCCc1ccccc1)c1cc(Cl)ccc1N1CCCCCCCC1
Delta BG [15]: Not significant

CC(NC(=O)Cc1ccc(C(=O)O)cc1)c1cc(Cl)ccc1N1CCCCCCC1 (stereo unspecified)
Delta BG [6]: Not significant

CN(C)c1ccc(Cl)cc1C(=O)NCCc1ccc(C(=O)O)cc1
Delta BG [7]: -28%

CC(NC(=O)Cc1ccc(C(=O)O)cc1)c1cc(Cl)ccc1N1CCCCCC1 (stereo unspecified)
Delta BG [16]: Not significant

O=C(O)c1ccc(CCNC(=O)c2cc(Cl)ccc2N2CCCCCCCCCC2)cc1
Delta BG [1]: Not significant

CC(C(=O)NCc1ccc(C(=O)O)cc1)c1ccccc1N1CCCCC1 (stereo unspecified)
Delta BG [14]: -32%

CC(C)(NC(=O)Cc1ccc(C(=O)O)cc1)c1cc(Cl)ccc1N1CCCCC1
Delta BG [17]: Not significant

CC(NC(=O)Cc1ccccc1C(=O)O)c1ccccc1N1CCCCC1 (stereo unspecified)
Delta BG [6]: Not significant

CCOc1cc(CC(=O)N[C@@H](CC(C)C)c2ccccc2N2CCCCC2)ccc1C(=O)O (stereo in doubt; 6al) [REPAGLINIDE]
Delta BG [9]: -19%
ED50 [4]: 0.022 mg/kg
Delta BG [13]: -44%

O=C(O)c1ccc(CCNC(=O)c2cccc(Cl)c2)cc1
Delta BG [18]: -23%

CCCC(NCCc1ccc(C(=O)O)cc1)c1ccccc1N1CCCCC1 (stereo unspecified)
Delta BG [17]: Not significant
